# Calls of active or inactive are those of the source. No cut-off for these calls is given here.
# Key:
# Mus musculus [1] = species: Mus musculus; experiment: Binding affinity to amyloid beta plaques in transgenic C57BL6 mouse hippocampus expressing APP Swedish mutant/PSEN1 at 370 KBq/100 ul after 1 hr by autoradiographic analysis; type: tissue-based; conditions: tested as the 18F-labelled form
# Method in brief: (§1)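 Paraffin brain sections from 12-month-old Tg mice (C57BL6, APPswe/PSEN1) and age-matched controls, deparaffinized through xylene and graded ethanol, then PBS (0.2 M, pH 7.4) 30 min. Incubated with 18F tracer (370 KBq per 100 μL) 1 h at room temperature, washed in 40% EtOH, rinsed in water, then phosphor plate exposure 2 h. The same sections were afterwards stained with 0.125% thioflavin S in 10% EtOH for 3 min and washed in 40% EtOH.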
# Mus musculus [2] = species: Mus musculus; experiment: Binding affinity to amyloid beta plaques in transgenic C57BL6 mouse cortex expressing APP Swedish mutant/PSEN1 at 370 KBq/100 ul after 1 hr by autoradiographic analysis; conditions: tested as the 18F-labelled form; method in brief: as §1
# [3] = Displacement of [125I]-IMPY from amyloid beta (1 to 42) fibrils after 2 hrs by gamma-counting analysis
# Method in brief: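 Competition binding with aggregated Aβ1-42 fibrils and [125I]IMPY (60000−100000 cpm/100 μL) in 0.05% BSA (1 mL total); inhibitors 10⁻⁴−10^−8.5 M in ethanol. Incubated 37 °C for 2 h, then GF/B vacuum filtration with PBS (0.02 M, pH 7.4) washes and γ counting. Three repeats; IC50 converted to Ki by Cheng−Prusoff.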
# Mus musculus [4] = species: Mus musculus; experiment: Binding affinity to amyloid beta plaques in transgenic C57BL6 mouse cortex expressing APP Swedish mutant/PSEN1 at 370 KBq/100 ul after 1 hr by thioflavinS-staining method; conditions: tested as the 18F-labelled form; method in brief: as §1
# Mus musculus [5] = species: Mus musculus; experiment: Binding affinity to amyloid beta plaques in transgenic C57BL6 mouse hippocampus expressing APP Swedish mutant/PSEN1 at 370 KBq/100 ul after 1 hr by thioflavinS-staining method; type: tissue-based; conditions: tested as the 18F-labelled form; method in brief: as §1
structure (smiles),measurement,setting,value
CN(C)c1ccc(-c2nc3ccc(OCCOCCOCCF)cc3s2)cn1,Activity,Mus musculus [1],Active
same,Activity,Mus musculus [2],Active
same,Ki,[3],5.8 nM
same,Activity,Mus musculus [4],Active
same,Activity,Mus musculus [5],Active

# Reference: ChEMBL document CHEMBL2177098, “Synthesis and evaluation of novel ¹⁸F labeled 2-pyridinylbenzoxazole and 2-pyridinylbenzothiazole derivatives as ligands for positron emission tomography (PET) imaging of β-amyloid plaques” (J Med Chem, 2012)
